The source of these data is ChEMBL document CHEMBL2331343 (Bioorg Med Chem, 2013).

Calls of active or inactive are those of the source. The calls are words filed in the database; no cut-off is given here.

In data set [1] the test system is Rattus norvegicus. Put plainly: Antipsychotic activity in Sprague-Dawley rat schizophrenia model assessed as inhibition of PCP-induced prepulse inhibition at 0.5 mg/kg, ip administered 10 mins prior testing monitored for 5 mins. It is filed as functional, organism-based. Also noted: dose 0.5 mg/kg. A digest of the protocol:
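Male Sprague–Dawley rats (230–280 g) received ip saline or drug 10 min before PCP (5 mg/kg, ip). Acoustic startle PPI was tested 5 min after PCP, after 3-min acclimation: 40 ms, 120 dB white-noise pulse-alone and prepulse+pulse trials, 15–25 s intertrial interval, 74 dB background, about 20 min session. %PPI = [1 − (prepulse+pulse startle)/(pulse-alone startle)] × 100.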

Data set [2] deals with Rattus norvegicus. Put plainly: In vivo agonist activity at 5-HT1A receptor in WAY100635 pre-treated Sprague-Dawley rat DA neuron assessed as increase in bursts at 1 mg/kg, iv. The data set is classed as functional, organism-based. Also noted: dose 1 mg/kg. In a few lines:
(§1)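 Anesthetized (chloral hydrate) Sprague-Dawley rats given raclopride, then WAY100635 before compound 1 mg/kg. VTA DA neuron single-unit firing rate and bursts analysed every 10 s as % of post-raclopride baseline. n = 5, paired t-test.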

The subject of data set [3] is Rattus norvegicus. The data set is described as follows: In vivo agonist activity at 5-HT1A receptor in WAY100635 pre-treated Sprague-Dawley rat DA neuron assessed as increase in firing rate at 1 mg/kg, iv. The data set is classed as functional, organism-based. Also noted: dose 1 mg/kg. A digest of the protocol:
as §1

Data set [4] deals with Rattus norvegicus. Put plainly: In vivo agonist activity at 5-HT1A receptor in Sprague-Dawley rat DA neuron assessed as increase in bursts at 1 mg/kg, iv in presence of WAY100635. Also noted: dose 1 mg/kg. It is filed as functional, organism-based. In a few lines: (§2)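 VTA DA neuron single-unit recording in chloral hydrate-anesthetized Sprague-Dawley rats after raclopride 0.1 mg/kg. Compound 1 mg/kg was followed by WAY100635 1.0 mg/kg. Firing rate and bursting were analysed in 10 s bins relative to the post-raclopride baseline.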

Data set [5] has as its system Rattus norvegicus. Put plainly: In vivo agonist activity at 5-HT1A receptor in Sprague-Dawley rat DA neuron assessed as increase in firing rate at 1 mg/kg, iv in presence of WAY100635. Also noted: dose 1 mg/kg. It is filed as functional, organism-based. A digest of the protocol:
as §2

In data set [6] the test system is Rattus norvegicus. The data set is described as follows: In vivo agonist activity at 5-HT1A receptor in Sprague-Dawley rat DA neuron assessed as increase in bursts at 1 mg/kg, iv. The data set is classed as functional, organism-based. Set-up: dose 1 mg/kg. A digest of the protocol: (§3)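 Male Sprague-Dawley rats under chloral hydrate anesthesia (400 mg/kg ip) at 37 °C. Single-unit recording of VTA DA neurons by glass microelectrode. Raclopride 0.1 mg/kg given first, then compound 1 mg/kg. Firing rate and bursts analysed every 10 s as % of post-raclopride baseline. n = 5, paired t-test.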

In data set [7] the test system is Rattus norvegicus. The data set is described as follows: In vivo agonist activity at 5-HT1A receptor in Sprague-Dawley rat DA neuron assessed as increase in firing rate at 1 mg/kg, iv. The data set is classed as functional. In a few lines: as §3
Data set [8] relates to Rattus norvegicus. The data set is described as follows: Effect on prepulse inhibition in Sprague-Dawley rat schizophrenia model at 5 mg/kg, ip administered 10 mins prior testing monitored for 5 mins. The data set is classed as ADME, organism-based. Set-up: dose 5 mg/kg, route intraperitoneal. The settings on record: in vivo. In a few lines:
(§4)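 Male Sprague-Dawley rats were pretreated ip with saline or compound 10 min before PCP (5 mg/kg, ip). Acoustic startle was tested 5 min after PCP, following 3 min acclimation: 40 ms, 120 dB pulse with prepulse trials, 74 dB background, 15–25 s intertrial interval, session about 20 min. %PPI = [1 − (prepulse+pulse)/(pulse alone)]×100. Startle = mean of pulse-alone trials, first 3 excluded.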

Data set [9] deals with Rattus norvegicus. Put plainly: Effect on baseline startle reactivity in Sprague-Dawley rat schizophrenia model at 5 mg/kg, ip administered 10 mins prior testing monitored for 5 mins. The data set is classed as ADME, organism-based. Set-up: dose 5 mg/kg, route intraperitoneal. The conditions noted are these: in vivo. In a few lines: as §4
Data set [10] has as its system Rattus norvegicus. Put plainly: Antipsychotic activity in Sprague-Dawley rat schizophrenia model assessed as effect on 120 db noise-induced absolute acoustic startle responses at 5 mg/kg, ip administered 10 mins prior testing monitored for 5 mins. It is filed as functional, organism-based. Also noted: dose 5 mg/kg. In a few lines: as §4
Data set [11] relates to Rattus norvegicus. The data set is described as follows: Antipsychotic activity in Sprague-Dawley rat schizophrenia model assessed as inhibition of PCP-induced prepulse inhibition at 5 mg/kg, ip administered 10 mins prior testing monitored for 5 mins. The data set is classed as functional, organism-based. Also noted: dose 5 mg/kg. A digest of the protocol:
as §4

Data set [12] relates to Rattus norvegicus. Put plainly: Antipsychotic activity in Sprague-Dawley rat schizophrenia model assessed as inhibition of PCP-induced hyperlocomotion at 2.5 mg/kg, ip administered 10 mins prior testing […]. It is filed as functional, organism-based. Also noted: dose 2.5 mg/kg.
Data set [13] concerns Rattus norvegicus. Put plainly: Antipsychotic activity in ip dosed Sprague-Dawley rat schizophrenia model assessed as inhibition of PCP-induced hyperlocomotion administered 10 mins prior testing monitored for 5 mins. It is filed as functional, organism-based. A digest of the protocol: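 Male Sprague-Dawley rats (230–280 g) given saline or compound ip 10 min before PCP 5 mg/kg. Starting 5 min after PCP, rats were video-tracked in a 40×40×45 cm open field for 30 min. Total distance recorded; n = 6–12 per group; one-way ANOVA with Tamhane post hoc test.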

Data set [14] has as its target T1, 5-hydroxytryptamine receptor 1A (Homo sapiens) (UniProt P08908).
T1 sequence (whole entry): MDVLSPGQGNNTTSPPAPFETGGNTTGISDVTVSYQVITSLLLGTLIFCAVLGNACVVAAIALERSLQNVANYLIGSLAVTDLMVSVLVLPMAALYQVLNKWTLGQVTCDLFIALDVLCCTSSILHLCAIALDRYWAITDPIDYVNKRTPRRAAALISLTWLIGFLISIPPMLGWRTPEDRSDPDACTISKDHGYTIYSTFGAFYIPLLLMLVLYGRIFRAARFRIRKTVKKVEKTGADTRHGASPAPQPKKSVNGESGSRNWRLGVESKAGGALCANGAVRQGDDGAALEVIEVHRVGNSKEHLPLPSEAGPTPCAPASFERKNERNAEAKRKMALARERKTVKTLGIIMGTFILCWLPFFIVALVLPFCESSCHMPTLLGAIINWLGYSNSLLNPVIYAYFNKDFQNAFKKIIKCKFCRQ
The data set is described as follows: (§5) Agonist activity at 5-HT1A receptor (unknown origin) expressed in HEK293 cells assessed as […] of [35S]GTPgammaS binding by scintillation proximity assay. The data set is classed as functional, cell-based. For orientation: GTPγS is a poorly hydrolysed GTP analogue; its binding reports G protein activation.

The target of data set [15] is T2, 5-hydroxytryptamine receptor 1A (Homo sapiens, UniProt P08908).
T2 sequence (P08908 whole entry): T1 sequence (whole entry)
The description is as §5. The data set is classed as functional, cell-based.

The target of data set [16] is T3, D(1A) dopamine receptor (Homo sapiens, UniProt P21728). Put plainly: Antagonist activity at dopamine D1 receptor (unknown origin) expressed in HEK293 cells assessed as inhibition of [35S]GTPgammaS binding by scintillation proximity assay. The data set is classed as functional, cell-based.
T3 sequence (P21728 whole entry): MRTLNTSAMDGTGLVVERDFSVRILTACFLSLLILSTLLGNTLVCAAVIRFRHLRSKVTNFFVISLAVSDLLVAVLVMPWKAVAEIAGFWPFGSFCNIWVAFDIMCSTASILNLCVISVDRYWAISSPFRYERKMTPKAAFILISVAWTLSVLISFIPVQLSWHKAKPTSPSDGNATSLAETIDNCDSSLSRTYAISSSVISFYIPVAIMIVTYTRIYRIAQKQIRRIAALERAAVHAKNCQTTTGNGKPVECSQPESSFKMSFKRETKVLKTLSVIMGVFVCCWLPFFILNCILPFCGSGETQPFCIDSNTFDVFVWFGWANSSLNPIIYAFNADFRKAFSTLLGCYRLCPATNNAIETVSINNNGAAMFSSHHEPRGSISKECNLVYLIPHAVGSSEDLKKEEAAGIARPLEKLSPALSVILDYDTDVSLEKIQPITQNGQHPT
Data set [17] deals with T3, D(1A) dopamine receptor. Put plainly: Agonist activity at dopamine D1 receptor (unknown origin) expressed in HEK293 cells assessed as stimulation of [35S]GTPgammaS binding by scintillation proximity assay. It is filed as functional, cell-based.
For data set [18], the target named is T2, 5-hydroxytryptamine receptor 1A. The data set is described as follows: Displacement of [3H]8-OH-DPAT from 5-HT1A receptor (unknown origin) expressed in HEK293 cells by liquid scintillation counter. The data set is classed as cell-based. In general terms: In a radioligand displacement assay an active substance lowers the binding of a labelled ligand.
Data set [19] addresses T4, D(2) dopamine receptor (Homo sapiens, UniProt P14416). Put plainly: Displacement of [3H]spiperone from dopamine D2 receptor (unknown origin) expressed in human HEK293 cells by liquid scintillation counter. The data set is classed as cell-based.
Data set [20] concerns the target T3, D(1A) dopamine receptor. Put plainly: Displacement of [3H]SCH23390 from dopamine D1 receptor (unknown origin) expressed in human HEK293 cells by liquid scintillation counter. It is filed as cell-based. In a few lines:
(§6)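 Stably transfected HEK293T D1 membranes, […], duplicate incubation 50 min at 30 °C with [3H]SCH23390 in 50 mM Tris, 4 mM MgCl2, pH 7.4. Nonspecific binding with 10 μM SCH23390. GF/B filtration, scintillation counting.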

Data set [21] addresses 5-hydroxytryptamine receptor 2A (Homo sapiens, UniProt P28223). Put plainly: Inhibition of [3H]Ketanserin binding to 5-HT2A receptor (unknown origin) expressed in HEK293 cells at 10 uM by liquid scintillation counter relative to control. The data set is classed as cell-based. A digest of the protocol:
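Membranes of HEK293T stably transfected with 5-HT2A, […], incubated in duplicate 15 min at 37 °C with [3H]ketanserin in 50 mM Tris, 4 mM MgCl2, pH 7.4. […] GF/B filtration, cold wash, scintillation counting.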

Data set [22] concerns the target T1, 5-hydroxytryptamine receptor 1A (Homo sapiens). The data set is described as follows: Inhibition of [3H]8-OH-DPAT binding to 5-HT1A receptor (unknown origin) expressed in HEK293 cells at 10 uM by liquid scintillation counter relative to control. It is filed as cell-based. A digest of the protocol: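 Membranes of HEK293T stably transfected with 5-HT1A, […], incubated in duplicate 50 min at 30 °C with [3H]8-OH-DPAT in 50 mM Tris, 4 mM MgCl2, pH 7.4. Nonspecific binding with 10 μM WAY100635. Filtration on GF/B, cold Tris/EDTA wash, scintillation counting.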

Data set [23] concerns the target T3, D(1A) dopamine receptor. The data set is described as follows: Inhibition of [3H]SCH23390 binding to dopamine D1 receptor (unknown origin) expressed in human HEK293 cells at 10 uM by liquid scintillation counter relative to control. It is filed as cell-based. In a few lines:
as §6

Data set [24] addresses T4, D(2) dopamine receptor.
The target of data set [25] is T4, D(2) dopamine receptor. The settings on record: HEK293, at 10 µM.
In data set [26] the test system is Rattus norvegicus. The data set is described as follows: Antipsychotic activity in Sprague-Dawley rat schizophrenia model assessed as inhibition of PCP-induced prepulse inhibition at 10 mg/kg, ip administered 10 mins prior testing monitored for 5 mins. Also noted: dose 10 mg/kg. It is filed as functional, organism-based. In a few lines: as §4
Data set [27] concerns Rattus norvegicus. Put plainly: Antipsychotic activity in Sprague-Dawley rat schizophrenia model assessed as inhibition of PCP-induced hyperlocomotion at 10 mg/kg, ip administered 10 mins prior testing […]. The data set is classed as functional, organism-based. Also noted: dose 10 mg/kg.

The term inhibition denotes the share of the control response that was lost under treatment. As a reminder, the Emax is the greatest response seen or fitted, relative to the assay's reference. By EC50 is commonly meant the concentration giving half of the maximal effect. One may read the IC50 as the concentration that inhibits the measured activity by half. In general, Ki refers to the equilibrium dissociation constant of an inhibitor or competing ligand from its target.

T4 sequence (P14416 whole entry): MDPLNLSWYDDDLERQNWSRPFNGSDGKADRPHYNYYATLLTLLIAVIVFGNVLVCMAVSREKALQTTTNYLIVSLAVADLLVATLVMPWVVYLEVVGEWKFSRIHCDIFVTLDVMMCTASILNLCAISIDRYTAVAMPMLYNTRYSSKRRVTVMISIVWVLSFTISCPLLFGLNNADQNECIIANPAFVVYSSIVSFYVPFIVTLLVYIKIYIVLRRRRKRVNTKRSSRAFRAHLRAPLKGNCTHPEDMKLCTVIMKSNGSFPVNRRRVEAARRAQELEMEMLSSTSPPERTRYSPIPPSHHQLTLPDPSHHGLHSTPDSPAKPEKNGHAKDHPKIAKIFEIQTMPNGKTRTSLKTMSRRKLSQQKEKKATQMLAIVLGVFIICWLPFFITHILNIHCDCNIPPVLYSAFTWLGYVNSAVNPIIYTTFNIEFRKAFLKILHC
Chain of 5-hydroxytryptamine receptor 2A (P28223 whole entry): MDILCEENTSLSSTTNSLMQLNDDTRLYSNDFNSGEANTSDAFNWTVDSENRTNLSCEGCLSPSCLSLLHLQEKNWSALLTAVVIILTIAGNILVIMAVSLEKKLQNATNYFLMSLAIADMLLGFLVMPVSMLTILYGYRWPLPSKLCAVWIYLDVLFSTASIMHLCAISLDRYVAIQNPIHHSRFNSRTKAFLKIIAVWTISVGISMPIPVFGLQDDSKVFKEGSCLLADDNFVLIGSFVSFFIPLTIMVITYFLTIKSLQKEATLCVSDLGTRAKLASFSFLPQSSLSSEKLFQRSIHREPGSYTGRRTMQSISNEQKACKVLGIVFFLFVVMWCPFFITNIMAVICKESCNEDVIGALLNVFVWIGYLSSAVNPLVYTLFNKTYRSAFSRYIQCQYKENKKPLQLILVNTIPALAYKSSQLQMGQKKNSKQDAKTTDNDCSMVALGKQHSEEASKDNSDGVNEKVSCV

`Cc1nc2n(c(=O)c1CCN1CCC(c3noc4cc(F)ccc34)CC1)CCCC2`: the inhibition entry in the data set with Rattus norvegicus [1] is “Active”.
On to `COc1cc2c(cc1OC)[C@@H]1Cc3ccc(O)c(OC)c3CN1CC2`, for which the outcome in the data set with Rattus norvegicus [2], in the data set on Rattus norvegicus [3], with Rattus norvegicus [4], in the data set on Rattus norvegicus [5] and in the data set on Rattus norvegicus [10] was inactive. In addition, the result in the data set on Rattus norvegicus [6] was Active. The Activity in the data set on Rattus norvegicus [7] is listed as 128.3%; with Rattus norvegicus [8], “Non-toxic”; with Rattus norvegicus [9], “Non-toxic”. Besides, the inhibition entry with Rattus norvegicus [11] and in the data set on Rattus norvegicus [12] was “Active” in each case. In addition, the inhibition result in the data set on Rattus norvegicus [13] was “Dose-dependent effect”; in [21], 68.8%; in data set [22], 97.4%; at D(1A) dopamine receptor [23], 98.8%; on D(2) dopamine receptor [25] it was 88.8%. Further, the Emax in [14] is 156%. The EC50 was 190 nM in [15] and 1350 nM on D(1A) dopamine receptor [17]. The values for the IC50 on D(1A) dopamine receptor [16] and on D(2) dopamine receptor [24] were 21300 nM and 18700 nM, respectively. Also, the Ki in data set [18] turned out to be 149 nM; at D(2) dopamine receptor [19] it was 305 nM; on D(1A) dopamine receptor [20], 50 nM.
As to `COc1c(O)ccc2c1CN1CCc3cc4c(cc3[C@@H]1C2)OCO4`, the Activity result in the data set with Rattus norvegicus [9] is listed as “Non-toxic”. Also, in the data set with Rattus norvegicus [10], the result was inactive. Besides, the inhibition entry in the data set on Rattus norvegicus [26], in the data set on Rattus norvegicus [11] and in the data set with Rattus norvegicus [27] was “Active” in each case. Further, the inhibition result in the data set on Rattus norvegicus [13] is “Dose-dependent effect”; in data set [21] it was 73.6%; in [22], 95.7%; on D(1A) dopamine receptor [23] it was 99.7%; against D(2) dopamine receptor [25], 92.8%. Further, the Emax in [14] stood at 80.7%. Further, the EC50 is 13500 nM in [15] and 16000 nM on D(1A) dopamine receptor [17]. For the same compound, the IC50 on D(1A) dopamine receptor [16] turned out to be 17400 nM; against D(2) dopamine receptor [24], 1000 nM. For the same compound, the inhibition constant Ki in [18] was 908 nM; at D(2) dopamine receptor [19], 145 nM; at D(1A) dopamine receptor [20], 6.3 nM.
